Laboratory results as given in ChEMBL document CHEMBL2062382, “Bicyclic C21 terpenoids from the marine sponge Clathria compressa” (J Nat Prod, 2012).
Values after ≈ are worked out from the molar mass of the structure shown. Active and inactive are the calls of the source. The rule behind the calls is not given here.

Assays:
Klebsiella pneumoniae = assay: Antibacterial activity against Klebsiella pneumoniae ATCC 10031 at 128 ug/ml after 20 hrs by broth microdilution method; assay type: functional, organism-based
Summary of the method: (§1)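 Strains are grown on Müller-Hinton agar at 37 °C for 24 h, then in Müller-Hinton broth at 37 °C for 24 h. Mid-log cells at an initial 600 nm absorbance of 0.001 are exposed to two-fold serial dilutions from 0.01 to 128 µg/mL, in duplicate. Samples are dissolved in 5% DMSO/H2O, giving final DMSO below 0.5% in wells and matched in controls. Methicillin is the reference. MIC is read after 20 h at 37 °C with gentle shaking.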

Staphylococcus aureus [1] = assay: Antibacterial activity against vancomycin-resistant Staphylococcus aureus up to 128 ug/ml after 20 hrs by broth microdilution method; assay type: functional, organism-based
Summary of the method: (§2)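 ATCC strains grown on Müller-Hinton agar 37 °C 24 h, then in Müller-Hinton broth 37 °C 24 h. MIC by two-fold serial broth microdilution, 0.01 to 128 μg/mL; samples dissolved in 5% DMSO in water, final DMSO below 0.5% in all wells, duplicate. Mid-log cells at initial A600 0.001; read after 20 h at 37 °C with gentle shaking. Methicillin control included.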

Staphylococcus aureus [2] = assay: Antibacterial activity against Staphylococcus aureus ATCC 6538P up to 128 ug/ml after 20 hrs by broth microdilution method; assay type: functional, organism-based; summary of the method: as §1
Escherichia coli = assay: Antibacterial activity against Escherichia coli KCTC 1923 at 128 ug/ml after 20 hrs by broth microdilution method; assay type: functional, organism-based
Staphylococcus aureus [3] = assay: Antibacterial activity against methicillin-resistant Staphylococcus aureus ATCC 33591 up to 128 ug/ml after 20 hrs by broth microdilution method; assay type: functional, organism-based; summary of the method: as §2
[4] = Cytotoxicity against human BG02 cells at 40 uM; assay type: cell-based; conditions: bg02, 40 µM
Summary of the method: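 Growth inhibition of human embryonic stem cells (BG02) was tracked by real-time cell electronic sensing (RT-CES) in a 96-well format, with each compound tested at 40 µM.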

Staphylococcus aureus [5] = assay: Antibacterial activity against Staphylococcus aureus ATCC 6538P after 20 hrs by broth microdilution method; assay type: functional; summary of the method: as §1
Staphylococcus aureus [6] = assay: Antibacterial activity against vancomycin-resistant Staphylococcus aureus after 20 hrs by broth microdilution method; assay type: functional; summary of the method: as §2
Staphylococcus aureus [7] = assay: Antibacterial activity against methicillin-resistant Staphylococcus aureus ATCC 33591 after 20 hrs by broth microdilution method; assay type: functional; conditions: ATCC 33591, 20 h; summary of the method: as §2

C=C1CC[C@@H]2[C@](C)(CCC[C@@]2(C)/C=C/C=C(C)C)[C@H]1CC(=O)NCCS(=O)(=O)O (relative stereo)
Activity (Klebsiella pneumoniae): inactive
Activity (Staphylococcus aureus [1]): inactive
Activity (Staphylococcus aureus [2]): inactive
Activity (Escherichia coli): inactive
Activity (Staphylococcus aureus [3]): inactive
Activity [4]: Non-toxic

C=C1CC[C@@H]2[C@](C)(CCC[C@@]2(C)/C=C/C=C(C)C)[C@H]1CC(=O)O (relative stereo)
MIC (Staphylococcus aureus [5]): 32 µg/mL (≈ 101 µM)
Activity (Klebsiella pneumoniae): inactive
MIC (Staphylococcus aureus [6]): 64 µg/mL (≈ 202 µM)
MIC (Staphylococcus aureus [7]): 64 µg/mL (≈ 202 µM)
Activity (Escherichia coli): inactive
Activity [4]: Non-toxic

C=C1CC[C@@H]2[C@](C)(CCC[C@@]2(C)/C=C/C(O)C(C)(C)O)[C@H]1CC(=O)NCCS(=O)(=O)O (relative stereo)
Activity (Klebsiella pneumoniae): inactive
Activity (Staphylococcus aureus [1]): inactive
Activity (Staphylococcus aureus [2]): inactive
Activity (Escherichia coli): inactive
Activity (Staphylococcus aureus [3]): inactive
Activity [4]: Non-toxic
